Results as given in ChEMBL document CHEMBL1165861, “Synthesis and biological evaluation of some pyrazolylpyrazolines as anti-inflammatory-antimicrobial agents” (2010).
Converted amounts (≈) assume the structure as drawn.

Tests used:
Pseudomonas aeruginosa [1] = assay: Antimicrobial activity against Pseudomonas aeruginosa MTCC 741 at 4 mg/ml after 24 hrs by agar diffusion method; assay type: functional; conditions: MTCC 741, 24 h, read-out: DIZ
In short: (§1)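 Agar well diffusion: seeded agar plates swabbed with inoculum and left 15 min for adsorption, then 8 mm wells bored and loaded. Incubation 37 °C for 24 h. Inhibition zone diameter measured in mm with a zone reader. DMSO medium served as negative control and ciprofloxacin as positive control. Triplicates.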

Rattus norvegicus [2] = assay: Antiinflammatory activity in Wistar albino rat assessed as inhibition of carrageenan-induced paw edema at 50 mg/kg, po administered 30 mins before carrageenan challenge measured after 60 mins relative to control; assay type: functional
In short: (§2)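 Male Wistar albino rats (200–250 g) in groups of six, food withdrawn 12 h before and during the test. Compounds were dosed orally at 50 mg/kg; controls received tween 80 (95:5). After 30 min, 0.1 mL of 1% w/v carrageenan in saline was injected subplantar into the left hind paw. Plethysmometer volumes were taken initially and at 30–120 min. AI% is relative to control, mean ± SEM, ANOVA.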

Bacillus subtilis [3] = assay: Antimicrobial activity against Bacillus subtilis MTCC 121 at 4 mg/ml after 24 hrs by agar diffusion method; assay type: functional; conditions: MTCC 121, 24 h, read-out: DIZ; in short: as §1
Bacillus subtilis [4] = assay: Antimicrobial activity against Bacillus subtilis MTCC 121 after 24 hrs by broth microdilution assay; assay type: functional; conditions: MTCC 121, 24 h
In short: (§3)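 MIC was determined by microplate dilution (microdilution) in Müller–Hinton broth, with ciprofloxacin as the reference drug.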

Staphylococcus aureus [5] = assay: Antimicrobial activity against Staphylococcus aureus MTCC 3160 at 4 mg/ml after 24 hrs by agar diffusion method; assay type: functional; conditions: MTCC 3160, 24 h, read-out: DIZ; in short: as §1
Rattus norvegicus [6] = assay: Antiinflammatory activity in Wistar albino rat assessed as inhibition of carrageenan-induced paw edema at 50 mg/kg, po administered 30 mins before carrageenan challenge measured after 90 mins relative to control; assay type: functional; in short: as §2
Staphylococcus aureus [7] = assay: Antimicrobial activity against Staphylococcus aureus MTCC 3160 after 24 hrs by broth microdilution assay; assay type: functional; conditions: MTCC 3160, 24 h; in short: as §3
Rattus norvegicus [8] = assay: Antiinflammatory activity in Wistar albino rat assessed as inhibition of carrageenan-induced paw edema at 50 mg/kg, po administered 30 mins before carrageenan challenge measured after 30 mins relative to control; assay type: functional; in short: as §2
Pseudomonas aeruginosa [9] = assay: Antimicrobial activity against Pseudomonas aeruginosa MTCC 741 after 24 hrs by broth microdilution assay; assay type: functional; conditions: MTCC 741, 24 h; in short: as §3
Rattus norvegicus [10] = assay: Antiinflammatory activity in Wistar albino rat assessed as inhibition of carrageenan-induced paw edema at 50 mg/kg, po administered 30 mins before carrageenan challenge measured after 120 mins relative to control; assay type: functional; in short: as §2
Escherichia coli [11] = assay: Antimicrobial activity against Escherichia coli MTCC 51 at 4 mg/ml after 24 hrs by agar diffusion method; assay type: functional; conditions: MTCC 51, 24 h, read-out: DIZ; in short: as §1
Escherichia coli [12] = assay: Antimicrobial activity against Escherichia coli MTCC 51 after 24 hrs by broth microdilution assay; assay type: functional; conditions: MTCC 51, 24 h; in short: as §3
Rattus norvegicus [13] = species: Rattus norvegicus; assay: animal or person; conditions: Wistar albino, po, read-out: INH
Rattus norvegicus [14] = species: Rattus norvegicus; assay: animal or person; conditions: Wistar albino, po, read-out: INH; remark: listed apart in the source
Rattus norvegicus [15] = species: Rattus norvegicus; assay: animal or person; conditions: Wistar albino, po, read-out: INH; remark: listed apart in the source
Rattus norvegicus [16] = species: Rattus norvegicus; assay: animal or person; conditions: Wistar albino, po, read-out: INH; remark: listed apart in the source

Row | SMILES | MIC (Bacillus subtilis [4]) | MIC (Staphylococcus aureus [7]) | MIC (Pseudomonas aeruginosa [9]) | MIC (Escherichia coli [12]) | zone of inhibition at 4000 µg/mL (Pseudomonas aeruginosa [1]) | inhibition in vivo at 50 mg/kg (Rattus norvegicus [2]) | zone of inhibition at 4000 µg/mL (Bacillus subtilis [3]) | zone of inhibition at 4000 µg/mL (Staphylococcus aureus [5]) | inhibition in vivo at 50 mg/kg (Rattus norvegicus [6]) | inhibition in vivo at 50 mg/kg (Rattus norvegicus [8]) | inhibition in vivo at 50 mg/kg (Rattus norvegicus [10]) | zone of inhibition at 4000 µg/mL (Escherichia coli [11]) | inhibition in vivo at 4 mg/kg (Rattus norvegicus [13]) | inhibition in vivo at 4 mg/kg (Rattus norvegicus [14]) | inhibition in vivo at 4 mg/kg (Rattus norvegicus [15]) | inhibition in vivo at 4 mg/kg (Rattus norvegicus [16])
1 | Cc1ccc(-c2nn(-c3ccccc3)cc2C2CC(c3ccc(F)cc3)=NN2c2ccc(S(N)(=O)=O)cc2)cc1 (stereo not drawn) | 32 µg/mL (≈ 58 µM) | 32 µg/mL (≈ 58 µM) | 64 µg/mL (≈ 116 µM) | 64 µg/mL (≈ 116 µM) | 11 mm | 43% | 16.3 mm | 16.7 mm | 34% | 30% | 32% | 11.7 mm |  |  |  | 
2 | Cc1ccc(C2=NN(c3ccc(S(N)(=O)=O)cc3)C(c3cn(-c4ccccc4)nc3-c3ccc(C)cc3)C2)cc1 (stereo not drawn) | 64 µg/mL (≈ 117 µM) | 32 µg/mL (≈ 58.4 µM) | 128 µg/mL (≈ 234 µM) | 64 µg/mL (≈ 117 µM) | 9.33 mm | 19% | 10.7 mm | 16.7 mm | 16% | 18% | 9% | 10.7 mm |  |  |  | 
3 | NS(=O)(=O)c1ccc(N2N=C(c3ccc(F)cc3)CC2c2cn(-c3ccccc3)nc2-c2ccc(Br)cc2)cc1 (stereo not drawn) | 64 µg/mL (≈ 104 µM) | 64 µg/mL (≈ 104 µM) | 128 µg/mL (≈ 208 µM) | 128 µg/mL (≈ 208 µM) | 9.33 mm | 26% | 11 mm | 10 mm | 17% | 13% | 15% | 9.33 mm |  |  |  | 
4 | NS(=O)(=O)c1ccc(N2N=C(c3ccc(F)cc3)CC2c2cn(-c3ccccc3)nc2-c2ccc(F)cc2)cc1 (stereo not drawn) | 16 µg/mL (≈ 28.8 µM) | 16 µg/mL (≈ 28.8 µM) | 32 µg/mL (≈ 57.6 µM) | 32 µg/mL (≈ 57.6 µM) | 19.3 mm | 8% | 10.7 mm | 21 mm | 16% | 18% | 9% | 10.7 mm |  |  |  | 
5 | NS(=O)(=O)c1ccc(N2N=C(c3ccccc3)CC2c2cn(-c3ccccc3)nc2-c2ccccc2)cc1 (stereo not drawn) | 32 µg/mL (≈ 61.6 µM) | 32 µg/mL (≈ 61.6 µM) | 64 µg/mL (≈ 123 µM) | 64 µg/mL (≈ 123 µM) | 10.7 mm | 4% | 18.7 mm | 17.7 mm | 10% | 5% | 1% | 11.7 mm |  |  |  | 
6 | O=C(O)c1cn(C2CC2)c2cc(N3CCNCC3)c(F)cc2c1=O [CIPROFLOXACIN] | 2 µg/mL (≈ 6.04 µM) | 2 µg/mL (≈ 6.04 µM) | 4 µg/mL (≈ 12.1 µM) |  | 28 mm |  | 29.2 mm | 32.6 mm |  |  |  | 28.6 mm |  |  |  | 
7 | CS(=O)(=O)Nc1ccc([N+](=O)[O-])cc1Oc1ccccc1 [NIMESULIDE] |  |  |  |  |  |  |  |  |  |  |  |  | 43% | 36% | 45% | 37%

More lines, main results first:

Row | MIC (Bacillus subtilis [4]) | MIC (Staphylococcus aureus [7]) | MIC (Pseudomonas aeruginosa [9]) | MIC (Escherichia coli [12]) | SMILES | zone of inhibition at 4000 µg/mL (Pseudomonas aeruginosa [1]) | inhibition in vivo at 50 mg/kg (Rattus norvegicus [2]) | zone of inhibition at 4000 µg/mL (Bacillus subtilis [3]) | zone of inhibition at 4000 µg/mL (Staphylococcus aureus [5]) | inhibition in vivo at 50 mg/kg (Rattus norvegicus [6]) | inhibition in vivo at 50 mg/kg (Rattus norvegicus [8]) | inhibition in vivo at 50 mg/kg (Rattus norvegicus [10]) | zone of inhibition at 4000 µg/mL (Escherichia coli [11]) | inhibition in vivo at 4 mg/kg (Rattus norvegicus [13]) | inhibition in vivo at 4 mg/kg (Rattus norvegicus [14]) | inhibition in vivo at 4 mg/kg (Rattus norvegicus [15]) | inhibition in vivo at 4 mg/kg (Rattus norvegicus [16])
8 | 64 µg/mL (≈ 107 µM) | 32 µg/mL (≈ 53.5 µM) | 128 µg/mL (≈ 214 µM) | 64 µg/mL (≈ 107 µM) | NS(=O)(=O)c1ccc(N2N=C(c3ccc(Br)cc3)CC2c2cn(-c3ccccc3)nc2-c2ccccc2)cc1 (stereo not drawn) | 9.66 mm | 23% | 11.3 mm | 17 mm | 22% | 7% | 23% | 11.7 mm |  |  |  | 
9 | 16 µg/mL (≈ 29.8 µM) | 16 µg/mL (≈ 29.8 µM) | 32 µg/mL (≈ 59.5 µM) | 32 µg/mL (≈ 59.5 µM) | NS(=O)(=O)c1ccc(N2N=C(c3ccccc3)CC2c2cn(-c3ccccc3)nc2-c2ccc(F)cc2)cc1 (stereo not drawn) | 17.3 mm | 14% | 11.7 mm | 23.3 mm | 22% | 18% | 23% | 17.3 mm |  |  |  | 
10 | 32 µg/mL (≈ 60 µM) | 32 µg/mL (≈ 60 µM) | 64 µg/mL (≈ 120 µM) | 64 µg/mL (≈ 120 µM) | Cc1ccc(C2=NN(c3ccc(S(N)(=O)=O)cc3)C(c3cn(-c4ccccc4)nc3-c3ccccc3)C2)cc1 (stereo not drawn) | 11.7 mm | 17% | 17 mm | 16.3 mm | 27% | 5% | 26% | 11.7 mm |  |  |  | 
11 | 64 µg/mL (≈ 120 µM) | 32 µg/mL (≈ 60 µM) | 128 µg/mL (≈ 240 µM) | 64 µg/mL (≈ 120 µM) | Cc1ccc(-c2nn(-c3ccccc3)cc2C2CC(c3ccccc3)=NN2c2ccc(S(N)(=O)=O)cc2)cc1 (stereo not drawn) | 9.33 mm | 14% | 11 mm | 16 mm | 22% | 18% | 16% | 11.7 mm |  |  |  | 
12 | 8 µg/mL (≈ 13.4 µM) | 8 µg/mL (≈ 13.4 µM) | 32 µg/mL (≈ 53.5 µM) | 32 µg/mL (≈ 53.5 µM) | NS(=O)(=O)c1ccc(N2N=C(c3ccccc3)CC2c2cn(-c3ccccc3)nc2-c2ccc(Br)cc2)cc1 (stereo not drawn) | 17.3 mm | 26% | 23.7 mm | 24 mm | 38% | 16% | 32% | 17.3 mm |  |  |  | 
13 | 8 µg/mL (≈ 14.9 µM) | 8 µg/mL (≈ 14.9 µM) | 32 µg/mL (≈ 59.5 µM) | 16 µg/mL (≈ 29.8 µM) | NS(=O)(=O)c1ccc(N2N=C(c3ccc(F)cc3)CC2c2cn(-c3ccccc3)nc2-c2ccccc2)cc1 (stereo not drawn) | 17.7 mm | 25% | 23.3 mm | 23.7 mm | 23% | 22% | 15% | 21.7 mm |  |  |  | 
